According to ChEMBL document CHEMBL3352207, “Kinase domain inhibition of leucine rich repeat kinase 2 (LRRK2) using a [1,2,4]triazolo[4,3-b]pyridazine scaffold” (Bioorg Med Chem Lett, 2014):

Assays:
[1] = AUC (0 to 24 hrs) in mouse at 30 mg/kg/day, po for 14 days; assay type: ADME, organism-based; parameters: dose 30 mg/kg/day, time < 24 hr, route oral; details: plasma
Method in brief: (§1)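 Mice were dosed orally at 0, 30 and 300 mg/kg/day for 14 days, 5 males per dose group, in a PK/PD study.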

[2] = Cmax in mouse at 30 mg/kg/day, po for 14 days; assay type: ADME, organism-based; parameters: dose 30 mg/kg/day, route oral; details: in vivo; method in brief: as §1
[3] = Cmax in mouse at 300 mg/kg/day, po for 14 days; assay type: ADME, organism-based; parameters: dose 300 mg/kg/day, route oral; details: in vivo; method in brief: as §1
[4] = AUC (0 to 24 hrs) in mouse at 300 mg/kg/day, po for 14 days; assay type: ADME, organism-based; parameters: time < 24 hr, dose 300 mg/kg/day, route oral; details: plasma; method in brief: as §1
[5] = Ratio of drug level in kidney to plasma of LRRK2 G2019S transgenic mouse kidney at 30 to 300 mg/kg/day; details: kidney and plasma
[6] = Ratio of AUC (0 to tlast) in brain to plasma of rat at 10 mg/kg; assay type: ADME, organism-based; parameters: dose 10 mg/kg; details: brain and plasma

- AUC at 24 h [1]: 350 ng·h/mL
- Cmax [2]: 200 ng/mL
- Cmax [3]: 12900 ng/mL
- AUC at 24 h [4]: 20900 ng·h/mL
- Kp [5]: 2
- Kp [6]: 0.14
SMILES: COc1ccc(OC)c(Sc2ccc3nnc(-c4cnn(C)c4)n3n2)c1
